A short description of assay [1]: Inhibition of recombinant Plasmodium falciparum recombinant IspC using […]1-Deoxy-D-xylulose 5-phosphate substrate by photometric assay. The gist of the method: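 Enzyme IC50 from nonlinear regression of inhibition data; mean ± SD from nine or more data points.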
The test system of assay [2] is Plasmodium falciparum. The experiment in a line: Antiplasmodial activity against chloroquine-sensitive Plasmodium falciparum 3D7 incubated for 3 days by HRP2 detection based ELISA method. Particulars: 3D7, 72 h. It counts as functional, organism-based. An outline of the steps: (§1)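 P. falciparum in continuous in vitro culture, growth inhibition assay. Each compound was tested in 12 serial dilutions, in duplicate. IC50 is the mean of at least two independent experiments.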
For orientation: ELISA stands for enzyme-linked immunosorbent assay.

The test system of assay [3] is Plasmodium falciparum. As to the kind of experiment: Antiplasmodial activity against chloroquine-resistant Plasmodium falciparum Dd2 incubated for 3 days by HRP2 detection based ELISA method. It counts as functional, organism-based. Particulars: Dd2, 72 h. The gist of the method:
as §1

A value given as a limit tells only on which side of the number the result lay.

The IC50 is the midpoint of a concentration-inhibition curve. In the case of `O=C(COC(c1ccc(F)cc1F)P(=O)(O)O)NO` (stereo not given), the results for the half-inhibitory concentration (IC50) (in assay [1]; in the assay on Plasmodium falciparum [2]) were 1700 nM and > 50000 nM, respectively.
As for `Cc1ccc(C(CCC(=O)N(C)O)P(=O)(O)O)cc1` (stereo not given), in assay [1], the IC50 is 14 nM.
Turning to `O=C(COC(c1ccccc1)P(=O)(O)O)NO` (stereo not given), the IC50 in assay [1] is 1500 nM; with Plasmodium falciparum [2], > 50000 nM.
On to `CN(O)C(=O)COC(c1ccc(F)cc1)P(=O)(O)O` (stereo not given), for which the IC50 in assay [1] stood at 27 nM; in the assay with Plasmodium falciparum [3], 350 nM; in the assay on Plasmodium falciparum [2], 480 nM.
`CCN(O)C(=O)COC(c1ccccc1)P(=O)(O)O` (stereo not given): the IC50 in assay [1] worked out at 210 nM; in the assay with Plasmodium falciparum [3], 3800 nM; in the assay with Plasmodium falciparum [2], 8100 nM.
Regarding `Cc1ccc(C(OCC(=O)NO)P(=O)(O)O)cc1` (stereo not given), the IC50 is 1800 nM in assay [1] and > 50000 nM in the assay on Plasmodium falciparum [2].
As for `CN(O)C(=O)COC(c1ccccc1)P(=O)(O)O` (stereo not given), the IC50 in assay [1] is 37 nM; in the assay on Plasmodium falciparum [3] it was 700 nM; with Plasmodium falciparum [2], 1200 nM.
In the case of `CCNC(=O)ON(C)C(=O)COC(c1ccc(F)c(F)c1)P(=O)(OCOC(=O)C(C)(C)C)OCOC(=O)C(C)(C)C` (stereo not given), the IC50 in the assay on Plasmodium falciparum [3] stood at 22 nM; with Plasmodium falciparum [2], 31 nM.
`CN(O)C(=O)COC(c1ccc(F)c(F)c1)P(=O)(O)O` (stereo not given): the 50% inhibitory concentration (IC50) is 12 nM in assay [1], 130 nM in the assay with Plasmodium falciparum [3] and 540 nM in the assay on Plasmodium falciparum [2].
`CN(O)C(=O)COC(c1ccc(F)c(F)c1)P(=O)(OCOC(=O)C(C)(C)C)OCOC(=O)C(C)(C)C` (stereo not given): the IC50 stood at 22 nM in the assay on Plasmodium falciparum [3] and 13 nM in the assay on Plasmodium falciparum [2].
For `CCOC(=O)ON(C)C(=O)COC(c1ccc(F)c(F)c1)P(=O)(OCOC(=O)C(C)(C)C)OCOC(=O)C(C)(C)C` (stereo not given) the same measures were 19 nM and 23 nM.
As to `CN(O)C(=O)COC(c1ccc(F)cc1F)P(=O)(O)O` (stereo not given), the results for the IC50 (in assay [1]; with Plasmodium falciparum [3]; in the assay with Plasmodium falciparum [2]) were 65 nM, 1200 nM and 1300 nM, respectively.
For the compound `Cc1ccc(C(OCC(=O)N(C)O)P(=O)(O)O)cc1` (stereo not given), the results for the IC50 (in assay [1]; with Plasmodium falciparum [3]; with Plasmodium falciparum [2]) were 25 nM, 190 nM and 180 nM, respectively.
Consider `O=CN(O)CCCP(=O)(O)O` [FOSMIDOMYCIN SODIUM], for which the IC50 in the assay with Plasmodium falciparum [3] was found to be 810 nM; in the assay on Plasmodium falciparum [2], 880 nM.
With `CN(O)C(=O)COC(c1cccc2ccccc12)P(=O)(O)O` (stereo not given), the IC50 in assay [1] turned out to be 39 nM; with Plasmodium falciparum [3], 350 nM; with Plasmodium falciparum [2], 520 nM.
For `CN(O)C(=O)COC(c1ccc(Cl)c(Cl)c1)P(=O)(O)O` (stereo not given) the same measures were 14 nM, 140 nM and 240 nM.
As to `CN(O)C(=O)CCC(c1ccccc1)P(=O)(O)O` (stereo not given), the IC50 in assay [1] was 3.1 nM.

For the origin of these results see ChEMBL document CHEMBL2163278, “α-Substituted β-oxa isosteres of fosmidomycin: synthesis and biological evaluation” (J Med Chem, 2012).
